OXTR agonist – agonists of human oxytocin receptor. P30559. CHO-OTR cells, Fluo-8 calcium fluorescence; normalized: DMSO 0%, oxytocin 100%. activation, % at 3 µM. actives 0.32% (n = 320,000). AID 2435;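 active = activation above the mean of all tested compounds plus 3 SD, cutoff set per screening run, cut at about 20% in these data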;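 note: peak over basal fluorescence ratio from a 100 s FLIPR kinetic read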
TAAR1 agonist – agonists of human TAAR1. CHO RD-HGA16 TAAR1, Fluo-8 calcium fluorescence; vehicle wells 0%, saturating PEA agonist 100%. Q96RJ0. activation, % at 3 µM. actives 0.99% (n = 360,000);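 active = activation above the mean activation of all test compounds in the run plus 3 SD, cut at about 38% in these data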
Target sequence (Q96RJ0 whole entry, looked up): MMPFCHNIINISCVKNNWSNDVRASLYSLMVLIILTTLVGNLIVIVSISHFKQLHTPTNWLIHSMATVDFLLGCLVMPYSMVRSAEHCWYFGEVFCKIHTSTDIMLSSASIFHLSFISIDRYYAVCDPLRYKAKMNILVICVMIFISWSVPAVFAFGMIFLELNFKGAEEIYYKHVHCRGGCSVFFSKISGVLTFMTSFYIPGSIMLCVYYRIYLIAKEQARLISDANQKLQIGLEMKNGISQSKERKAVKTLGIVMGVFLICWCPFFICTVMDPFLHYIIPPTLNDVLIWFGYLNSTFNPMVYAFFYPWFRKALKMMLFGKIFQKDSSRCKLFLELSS
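Assay system: CHO-derived RD-HGA16 cells with stable Gα16 and human TAAR1; timing: 17-24 h seeding, 75 min 37 °C dye, 30 min RT; read-out: % activation from peak over basal fluorescence ratio, DMSO-to-PEA scaled; measured by: kinetic Fluo-8 calcium fluorescence; benchmarks: low control DMSO, high control PEA (EC100); doses: 3 µM single concentration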
V1R ag counter – counter-screen for oxytocin receptor agonists: human V1a receptor agonists; activation, % at 3 µM; P37288; CHO-V1R cells, Fluo-8 calcium fluorescence, agonist mode; 0% DMSO, 100% 3 nM vasopressin; actives 0.25% (n = 320,000);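 active = activation above the mean activation of all tested compounds plus 3 SD, per screening run, cut at about 20% in these data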;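 note: signal is peak over basal fluorescence ratio across a 100 second FLIPR read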
OXTR potentiate – potentiates the human oxytocin receptor response. P30559. AID 2445. CHO-OTR cells, Fluo-8 calcium fluorescence, potentiator mode; 0% = oxytocin EC15, 100% = EC100. actives 0.061% (n = 320,000). activation, % at 3 µM;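 active = activation above that plate's cutoff, the mean activation of tested compounds plus 3 SD, cut at about 6.6% in these data, passing the limit was not always enough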
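Assay system: CHO-OTR cells, human receptor / Also added: oxytocin at about EC15, sub-maximal agonist stimulus / Dosing: single dose, 3.0 µM nominal final compound concentration / Incubation: 6 min pre-incubation, 100 s read / Technique: Fluo-8 calcium dye fluorescence / Read-out: % activation vs EC15 and EC100 oxytocin / Benchmarks: EC15 oxytocin low, 75 nM oxytocin high / Replicates: singlicate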
TAAR1 antagonist – antagonists of human TAAR1. Q96RJ0. CHO RD-HGA16 TAAR1, Fluo-8 calcium fluorescence, antagonist. inhibition, % at 3 µM. actives 1.5% (n = 360,000). AID 624466;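 active = inhibition above a per-plate cutoff, the mean inhibition of test compounds on that plate plus 3 SD, cut at about 49% in these data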
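Assay system: RD-HGA16 CHO cells with stable hTAAR1 and Gα16 / Reagent: EC80 β-phenethylamine stimulus / Doses: 3 µM, single point / Timing: dye loading 75 min at 37 °C, then 30 min room temperature / Measured by: Fluo-8 intracellular calcium dye fluorescence, real-time kinetic reads / Controls: vehicle wells and EC80 agonist wells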
TAAR1 ag confirm – confirmation of human TAAR1 agonists. shares compounds with TAAR1 agonist. CHO RD-HGA16 TAAR1, Fluo-8 calcium fluorescence; scaled: DMSO 0%, maximal phenethylamine 100%. activation, % at 3 µM. actives 82% (n = 2,400). AID 651783;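 active = activation above a cutoff set at the run's mean compound activation plus 3 SD, cut at about 39% in these data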
Ga16 nonsel ag – nonselective agonist in parental cells, TAAR1 agonist counter-screen. shares compounds with TAAR1 agonist. CHO-Ga16 parental, Fluo-8 calcium fluorescence; normalized to maximal ATP response, DMSO zero. activation, % at 3 µM. actives 50% (n = 2,400);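 active = activation above the run cutoff, the mean activation over all tested wells plus 3 SD, cut at about 12% in these data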
TAAR1 desens – counter-screen for human TAAR1 agonists: agonists that desensitize TAAR1 | shares compounds with TAAR1 agonist | CHO RD-HGA16 hTAAR1, Fluo-8 calcium, beta-PEA response inhibition | inhibition, % at 3 µM | actives 46% (n = 2,400);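 active = inhibition above the run cutoff, the mean inhibition of all test compounds plus 3 SD, cut at about 49% in these data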;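 note: beta-PEA stimulus applied at its EC80; loss of beta-PEA calcium signal after compound pretreatment read as receptor desensitization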
Ga16 antag count – nonselective Ga16 antagonist in TAAR1 agonist counter-screen; actives 39% (n = 2,400); CHO-Ga16 ATP-induced calcium, Fluo-8 fluorescence; inhibition, % at 3 µM; shares compounds with TAAR1 agonist;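 active = inhibition above the plate's mean compound inhibition plus 3 SD, computed per plate, cut at about 22% in these data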
Of the large screens only hits and unclear results are named; the others gave an inactive call (follow-up assays come after a bar, where shown); ! = not active in a repeat. Sampled rows, rich in hits. Any-hit rate of the full collection: about 2.3%.

COc1ccc(S(=O)(=O)N2CCCC(C(=O)NCc3ccco3)C2)cc1OC (configuration not stated)	none
CN(c1ccccc1)S(=O)(=O)c1cccc(C(=O)OCC(=O)NCc2ccc3c(c2)OCO3)c1	none
ClC(/C=N/n1cnnc1)=C/c1ccccc1	TAAR1 agonist 76 | TAAR1 ag confirm 62 | Ga16 nonsel ag 30 | TAAR1 desens inactive | Ga16 antag count inactive
NS(=O)(=O)c1ccc(NC(=S)NCCc2ccccc2)cc1	TAAR1 agonist 54 | TAAR1 ag confirm 82 | Ga16 nonsel ag inactive | TAAR1 desens 68 | Ga16 antag count inactive
COC(=O)c1ccc(NC(=S)NCCc2ccccc2)cc1	TAAR1 agonist 73, TAAR1 antagonist 54 | TAAR1 ag confirm 82 | Ga16 nonsel ag 12 | TAAR1 desens 77 | Ga16 antag count 28
CCCOc1ccc2oc(=O)c3c(c2c1)CCCN3C(=O)CN1CCc2ccccc2C1	TAAR1 agonist 73 | TAAR1 ag confirm 54 | Ga16 nonsel ag inactive | TAAR1 desens inactive | Ga16 antag count inactive
COc1ccc(-c2nn(-c3ccccc3)cc2C(=O)NC(=S)NNC(=O)c2ccncc2)cc1	TAAR1 agonist 101, TAAR1 antagonist 56 | TAAR1 ag confirm 82 | Ga16 nonsel ag 74 | TAAR1 desens 76 | Ga16 antag count 70
Cc1sc(NC(=O)c2ccco2)c(C(c2cccnc2)N2CCC(C)CC2)c1C (configuration not stated)	TAAR1 agonist 62 | TAAR1 ag confirm 54 | Ga16 nonsel ag 22 | TAAR1 desens inactive | Ga16 antag count 23
CC(=O)c1ccc(NC(=O)CC(NCCC2=CCCCC2)C(=O)O)cc1 (configuration not stated)	TAAR1 agonist 45 | TAAR1 ag confirm 74 | Ga16 nonsel ag inactive | TAAR1 desens inactive | Ga16 antag count inactive
CC1CN(Cc2ccccc2)C(=S)N(c2ccccc2)C1=O (configuration not stated)	none (no result: OXTR agonist, V1R ag counter, OXTR potentiate)
C[C@@H]1CN([C@H](C)CO)C(=O)CCCn2cc(nn2)CO[C@H]1CN(C)C(=O)Nc1ccc2c(c1)OCCO2	none (no result: OXTR agonist, V1R ag counter, OXTR potentiate)
COc1ccc(N2C(=O)c3n[nH]c(C)c3C2c2ccc(F)cc2)cc1 (configuration not stated)	none (no result: OXTR agonist, V1R ag counter, OXTR potentiate)
Cc1cc(C)c(S(=O)(=O)c2cccc(Br)c2C)c(=O)[nH]1	none
CC[C@]12c3[nH]c4cc(-c5ccco5)ccc4c3CCN1C(=O)[C@@H](CC(=O)NCCN1CCOCC1)C[C@@H]2C(=O)N1CCN(C(=O)C2CC2)CC1	none (no result: OXTR agonist, V1R ag counter, OXTR potentiate)
FC(F)(F)c1cc(CCN2CCNC[C@@H]2c2ccccc2)cc(C(F)(F)F)c1	TAAR1 agonist 45 | TAAR1 ag confirm inactive | Ga16 nonsel ag inactive | TAAR1 desens inactive | Ga16 antag count inactive
Cc1ccc(-c2nc(CSCC(=O)N3CCN(c4ccccn4)CC3)c(C)o2)cc1	none
c1ccc(C[C@H]2CNCCN2CCCCC2CCCCC2)cc1	TAAR1 agonist 53 | TAAR1 ag confirm 54 | Ga16 nonsel ag 22 | TAAR1 desens inactive | Ga16 antag count 29
CC1CCN(C(=O)c2ccc3c(c2NCCO)C(=O)c2ccccc2C3=O)CC1	TAAR1 agonist 48 | TAAR1 ag confirm inactive | Ga16 nonsel ag inactive | TAAR1 desens inactive | Ga16 antag count 25
Cc1cccc(OCC(=O)Nc2ccc(C(=O)NCC(C)C)cc2)c1	none
C/C(=N\NC(=O)c1nnn(-c2nonc2N)c1-c1ccc2c(c1)OCO2)c1ccc(C)cc1	TAAR1 agonist 125, TAAR1 antagonist 80 | TAAR1 ag confirm 127 | Ga16 nonsel ag 94 | TAAR1 desens 83 | Ga16 antag count 64

Screening results deposited in PubChem BioAssay by The Scripps Research Institute Molecular Screening Center.
